Assay [1] is filed under the species Cavia porcellus. Kind of assay: Antimuscarinic activity was assayed for its ability to block the acetyl-choline induced contraction of the guinea pig ileum. The class given is functional.
The species named for assay [2] is Rattus norvegicus. Nature of the assay: Inhibition of carbachol-induced release of alpha-amylase from pancreatic acini from rat was determined. In kind it is functional. The following applies: read-out: I50. The method in brief: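 Dispersed acini from male Sprague–Dawley rat pancreas (collagenase 0.8 mg/mL, three incubations), in DMEM with 0.2% albumin, 0.01% trypsin inhibitor, 0.09% theophylline under O2; viability >99%. Incubated with graded antagonist plus 10⁻⁵ M carbachol; secreted α-amylase by Phadebas assay; I50 by curve fitting.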

Assay [3] has as its target Muscarinic acetylcholine receptor. Nature of the assay: Inhibit the binding of [N-mnethyl-3H]-scopolamine [3H]-NMS) to Muscarinic acetylcholine receptor of human IRM-30 neuroblastoma cells.
The species entered for assay [4] is Rattus norvegicus. Nature of the assay: Compound was tested for decrease in rate of lever pressing by rat. In kind it is functional. The method in brief:
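Male Sprague–Dawley rats (350 g) lever-pressing for food on a 10-response schedule; sessions 30 min or 50 food presentations. Drug given intraperitoneally 30 min before session; saline controls. Mean ± SEM of single or duplicate determinations in four to six rats; I50 in mol/kg for rate decrease.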

On to `CCN(CC)CCOC(=O)C(c1ccccc1)c1ccccc1` [ADIPHENINE], for which the figures for the Kb in assay [1] and in assay [1] (read-out: pA2 (converted)) were 92 nM and 79.4 nM, respectively. Also, in assay [2], the IC50 is 350 nM.
What is called Ki is a dissociation constant, usually derived from enzyme kinetics or from competition with a known ligand. Read a high Ki as weaker binding. With `CCN(CC)CCOC(=O)C(C)(c1ccccc1)c1ccccc1` [APROFENE], the figures for the Kb in assay [1] and in assay [1] (read-out: pA2 (converted)) were 3.1 nM and 3.16 nM, respectively. In addition, the IC50 in assay [2] worked out at 11 nM. Further, the Ki in assay [3] stood at 23 nM.
In turn, `CN1[C@@H]2CC[C@H]1C[C@@H](OC(=O)C(CO)c1ccccc1)C2` (stereo partly drawn) [ATROPINE] registered an I50 in assay [4] of 2.3e-05 M/kg. The Kb in assay [1] and in assay [1] (read-out: pA2 (converted)) was 2 nM throughout. In assay [2], the IC50 is 51 nM.
The compound `CN1CC2CC(OC(=O)C(C)(c3ccccc3)c3ccccc3)CC1C2` (stereo not drawn) [AZAPROPHEN] gave an I50 in assay [4] of 1.9e-05 M/kg. Further, the IC50 in assay [2] was found to be 0.068 nM. In assay [3], this compound displayed a Ki of 0.27 nM.
On to `CCN(CC)CCOC(=O)C(O)(c1ccccc1)c1ccccc1` [BENACTYZINE], for which the IC50 in assay [2] was 30 nM.
Consider `CN1CCN(CC(=O)N2c3ccccc3C(=O)Nc3cccnc32)CC1` [PIRENZEPINE], for which the Kb in assay [1] was 50000 nM; in assay [1] (read-out: pA2 (converted)), 50100 nM. Besides, the IC50 in assay [2] was 2800 nM.

Values taken from ChEMBL document CHEMBL1123735 (J Med Chem, 1987).
